Reference: ChEMBL document CHEMBL1139768, “The discovery of potent, selective, and orally bioavailable hNK1 antagonists derived from pyrrolidine” (Bioorg Med Chem Lett, 2007)
One block for each compound: values may come before it.

Legend:
Substance-P receptor = Substance-P receptor (Homo sapiens, UniProt P25103); assay: Displacement of [125I]-SP from human NK1 receptor expressed in CHO cells
Gerbillinae [1] = assay: Inhibition of GR-73632-induced foot tapping in iv dosed gerbils after 24 hrs; format: functional; settings: for ED50: Gerbillinae, iv, 24 h, read-out: ID50 (the source's name)
Gerbillinae [2] = assay: Inhibition of GR-73632-induced foot tapping in gerbils at 1 mg/kg, iv; format: functional
Gerbillinae [3] = assay: Inhibition of GR-73632-induced foot tapping in gerbils at 6 mg/kg, iv after 24 hrs; format: functional
[4] = Volume of distribution in rhesus monkey; format: ADME, organism-based, Macaca mulatta; settings: in vivo
[5] = Plasma clearance in rhesus monkey; format: ADME, organism-based, Macaca mulatta
[6] = Half life in dog; format: ADME, organism-based, Canis lupus familiaris; settings: in vivo
[7] = Oral bioavailability in dog; format: ADME, organism-based, Canis lupus familiaris; settings: in vivo
[8] = Plasma clearance in rat; format: ADME, organism-based
Rhesus monkey = assay: Receptor occupancy at NK1 receptor in iv dosed rhesus monkey brain after 4 hrs; format: functional, Macaca mulatta
In short: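 Rhesus macaques received a 4-h iv infusion. Brain NK1 receptor occupancy was measured by PET and related to plasma steady-state concentration to estimate 50% and 90% occupancy levels.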

[9] = Volume of distribution in dog; format: ADME, organism-based, Canis lupus familiaris; settings: in vivo
[10] = Plasma clearance in dog; format: ADME, organism-based, Canis lupus familiaris
Gerbillinae [11] = assay: Inhibition of GR-73632-induced foot tapping in gerbils at 3 mg/kg, iv after 24 hrs; format: functional; settings: for inhibition in vivo at 3 mg/kg: Gerbillinae, iv, 24 h
[12] = Oral bioavailability in rat; format: ADME, organism-based; settings: in vivo
Neuromedin-K receptor = biological target: T1, Neuromedin-K receptor (Homo sapiens, UniProt P29371); assay: Binding affinity to NK3 receptor
T1 sequence (P29371 whole entry): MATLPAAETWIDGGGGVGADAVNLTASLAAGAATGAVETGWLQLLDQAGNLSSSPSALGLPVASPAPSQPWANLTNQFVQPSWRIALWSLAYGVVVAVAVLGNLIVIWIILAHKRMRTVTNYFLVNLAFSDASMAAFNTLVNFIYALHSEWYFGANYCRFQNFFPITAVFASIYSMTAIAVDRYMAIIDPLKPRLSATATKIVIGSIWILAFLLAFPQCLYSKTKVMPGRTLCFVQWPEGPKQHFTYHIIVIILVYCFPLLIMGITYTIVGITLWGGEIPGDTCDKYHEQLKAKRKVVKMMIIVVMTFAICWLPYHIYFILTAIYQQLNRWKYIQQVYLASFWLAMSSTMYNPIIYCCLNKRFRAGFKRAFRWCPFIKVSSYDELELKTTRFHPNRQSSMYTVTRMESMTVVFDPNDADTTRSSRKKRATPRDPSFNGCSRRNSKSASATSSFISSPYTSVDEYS

[13] = Oral bioavailability in rhesus monkey; format: ADME, organism-based, Macaca mulatta; settings: in vivo
Gerbillinae [14] = assay: Inhibition of GR-73632-induced foot tapping in orally dosed gerbils after 4 hrs; settings: po, read-out: ID50 (the source's name)
Gerbillinae [15] = assay: Inhibition of GR-73632-induced foot tapping in orally dosed gerbils after 1 hr; settings: po, read-out: ID50 (the source's name)
[16] = Half life in rhesus monkey; format: ADME, organism-based, Macaca mulatta; settings: in vivo
Cavia porcellus = assay: Inhibition of separation-induced vocalizations in po dosed guinea pig after 4 hrs; format: functional; settings: read-out: ID50 (the source's name)
In short: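 Guinea pig pups were dosed orally, and separation-induced vocalizations were measured 4 h later. ID50 is given in mg/kg.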

Substance-K receptor = biological target: T2, Substance-K receptor (Homo sapiens, UniProt P21452); assay: Binding affinity to NK2 receptor
T2 sequence (P21452 whole entry): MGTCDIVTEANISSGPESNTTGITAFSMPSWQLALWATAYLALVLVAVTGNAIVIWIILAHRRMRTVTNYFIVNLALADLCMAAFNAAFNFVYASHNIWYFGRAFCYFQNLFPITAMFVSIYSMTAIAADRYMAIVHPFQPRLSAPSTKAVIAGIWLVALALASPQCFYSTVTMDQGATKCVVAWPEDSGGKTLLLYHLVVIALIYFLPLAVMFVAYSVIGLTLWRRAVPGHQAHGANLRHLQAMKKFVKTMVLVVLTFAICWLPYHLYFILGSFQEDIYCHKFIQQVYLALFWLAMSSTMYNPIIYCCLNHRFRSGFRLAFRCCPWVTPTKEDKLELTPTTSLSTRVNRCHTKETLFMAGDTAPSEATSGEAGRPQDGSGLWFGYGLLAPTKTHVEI

[17] = Volume of distribution in rat; format: ADME, organism-based; settings: in vivo
Gerbillinae [18] = assay: Inhibition of GR-73632-induced foot tapping in iv dosed gerbils; format: functional; settings: for ED50: Gerbillinae, iv, read-out: ID50 (the source's name)
[19] = Half life in rat; format: ADME, organism-based; settings: in vivo
Gerbillinae [20] = assay: Inhibition of GR-73632-induced foot tapping in gerbils at 3 mg/kg, iv; format: functional

Substance-P receptor, sequence (P25103 whole entry): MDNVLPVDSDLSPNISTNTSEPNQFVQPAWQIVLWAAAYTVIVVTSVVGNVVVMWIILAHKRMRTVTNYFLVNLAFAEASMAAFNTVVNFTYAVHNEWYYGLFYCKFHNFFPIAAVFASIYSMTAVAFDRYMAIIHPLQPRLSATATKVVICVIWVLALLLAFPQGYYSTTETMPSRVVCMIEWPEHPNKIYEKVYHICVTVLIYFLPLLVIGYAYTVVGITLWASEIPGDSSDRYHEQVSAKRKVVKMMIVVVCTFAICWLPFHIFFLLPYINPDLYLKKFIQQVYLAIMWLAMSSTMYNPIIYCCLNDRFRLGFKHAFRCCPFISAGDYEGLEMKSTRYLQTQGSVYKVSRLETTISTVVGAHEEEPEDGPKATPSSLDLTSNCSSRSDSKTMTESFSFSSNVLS

- IC50 (Substance-P receptor): 0.38 nM
Compound: C[C@@H](O[C@@H]1CN(C(=O)N(C)C)C[C@H]1c1ccc(F)cc1)c1cc(C(F)(F)F)cc(C(F)(F)F)c1

- IC50 (Substance-P receptor): 0.06 nM
Compound: CC(C)NC(=O)N1C[C@@H](O[C@H](C)c2cc(C(F)(F)F)cc(C(F)(F)F)c2)[C@H](c2ccc(F)cc2)C1
- ED50 (Gerbillinae [1]): 0.8 mg/kg
- inhibition in vivo at 1 mg/kg (Gerbillinae [2]): 64%
- inhibition in vivo at 6 mg/kg (Gerbillinae [3]): 86%

- Vd [4]: 2.3 L/kg
- clearance [5]: 4.5 mL/min/kg
- half-life [6]: 20 h
- bioavailability [7]: 100%
- clearance [8]: 19.6 mL/min/kg
- Vd [9]: 1.6 L/kg
- clearance [10]: 1 mL/min/kg
- bioavailability [12]: 100%
- IC50 (Neuromedin-K receptor): > 3000 nM
- bioavailability [13]: 68%
- IC50 (Substance-P receptor): 0.11 nM
- half-life [16]: 5.7 h
- IC50 (Substance-K receptor): 1730 nM
- Vd [17]: 6.2 L/kg
- half-life [19]: 3.6 h
Compound: C[C@@H](O[C@@H]1CN(C2=CC(=O)CC2)C[C@H]1c1ccc(F)cc1)c1cc(C(F)(F)F)cc(C(F)(F)F)c1
- ED50 (Gerbillinae [1]): 0.045 mg/kg
- Occ50 (Rhesus monkey): 33 ng/mL
- Occ90 (Rhesus monkey): 300 ng/mL
- inhibition in vivo at 3 mg/kg (Gerbillinae [11]): 100%
- inhibition in vivo at 1 mg/kg (Gerbillinae [2]): 100%
- ED50 (Gerbillinae [14]): 0.25 mg/kg
- ED50 (Gerbillinae [15]): 0.9 mg/kg
- ED50 (Cavia porcellus): 0.17 mg/kg
- ED50 (Gerbillinae [18]): 0.1 mg/kg

- IC50 (Substance-P receptor): 0.13 nM
Compound: C[C@@H](O[C@@H]1CN(C2=CC(=O)CC(C)(C)C2)C[C@H]1c1ccccc1)c1cc(C(F)(F)F)cc(C(F)(F)F)c1
- inhibition in vivo at 3 mg/kg (Gerbillinae [11]): 5%

- IC50 (Substance-P receptor): 0.09 nM
Compound: CC(=O)N1C[C@@H](O[C@H](C)c2cc(C(F)(F)F)cc(C(F)(F)F)c2)[C@H](c2ccccc2)C1
- ED50 (Gerbillinae [1]): 3.2 mg/kg
- inhibition in vivo at 6 mg/kg (Gerbillinae [3]): 98%
- ED50 (Gerbillinae [18]): 0.6 mg/kg

- IC50 (Substance-P receptor): 0.18 nM
Compound: C[C@@H](O[C@@H]1CN(C(=O)C(C)(C)C)C[C@H]1c1ccccc1)c1cc(C(F)(F)F)cc(C(F)(F)F)c1
- inhibition in vivo at 6 mg/kg (Gerbillinae [3]): 45%

- IC50 (Substance-P receptor): 0.15 nM
Compound: CC(C)C(=O)N1C[C@@H](O[C@H](C)c2cc(C(F)(F)F)cc(C(F)(F)F)c2)[C@H](c2ccc(F)cc2)C1
- inhibition in vivo at 6 mg/kg (Gerbillinae [3]): 43%

- IC50 (Substance-P receptor): 0.3 nM
Compound: C[C@@H](O[C@@H]1CN(C2=CC(=O)C(O)C2)C[C@H]1c1ccc(F)cc1)c1cc(C(F)(F)F)cc(C(F)(F)F)c1 (stereo in doubt)
- ID50 (Gerbillinae [1]): 0.5 mg/kg
- inhibition in vivo at 3 mg/kg (Gerbillinae [11]): 95%
- ID50 (Gerbillinae [18]): 1.1 mg/kg

- IC50 (Substance-P receptor): 0.47 nM
Compound: C[C@@H](O[C@@H]1CN(C(=O)N2CCn3c(nnc3C(F)(F)F)C2)C[C@H]1c1ccc(F)cc1)c1cc(C(F)(F)F)cc(C(F)(F)F)c1
- inhibition in vivo at 3 mg/kg (Gerbillinae [11]): 66%

- IC50 (Substance-P receptor): 0.24 nM
Compound: C[C@@H](O[C@@H]1CN(C=O)C[C@H]1c1ccc(F)cc1)c1cc(C(F)(F)F)cc(C(F)(F)F)c1

- IC50 (Substance-P receptor): 0.07 nM
Compound: C[C@@H](O[C@@H]1CN(C2=CC(=O)CC2)C[C@H]1c1ccccc1)c1cc(C(F)(F)F)cc(C(F)(F)F)c1
- ED50 (Gerbillinae [1]): 1.1 mg/kg
- inhibition in vivo at 3 mg/kg (Gerbillinae [20]): 100%
- inhibition in vivo at 3 mg/kg (Gerbillinae [11]): 100%
- ED50 (Gerbillinae [18]): 0.9 mg/kg

- IC50 (Substance-P receptor): 0.09 nM
Compound: CC1CC(N2C[C@@H](O[C@H](C)c3cc(C(F)(F)F)cc(C(F)(F)F)c3)[C@H](c3ccc(F)cc3)C2)=CC1=O (stereo in doubt)
- Inhibition (Gerbillinae [11]; 3 mg/kg): 2%

- IC50 (Substance-P receptor): 0.13 nM
Compound: CC1=C(N2C[C@@H](O[C@H](C)c3cc(C(F)(F)F)cc(C(F)(F)F)c3)[C@H](c3ccc(F)cc3)C2)CCC1=O
- inhibition in vivo at 3 mg/kg (Gerbillinae [11]): 67%

- IC50 (Substance-P receptor): 0.58 nM
Compound: C[C@@H](O[C@@H]1CN(C(=O)NCc2cnn[nH]2)C[C@H]1c1ccc(F)cc1)c1cc(C(F)(F)F)cc(C(F)(F)F)c1
- inhibition in vivo at 3 mg/kg (Gerbillinae [11]): 24%

- IC50 (Substance-P receptor): 0.12 nM
Compound: Cc1cnc(C(=O)N2C[C@@H](O[C@H](C)c3cc(C(F)(F)F)cc(C(F)(F)F)c3)[C@H](c3ccc(F)cc3)C2)cn1
- inhibition in vivo at 3 mg/kg (Gerbillinae [11]): 45%

- IC50 (Substance-P receptor): 0.07 nM
Compound: CC(=O)N1CCC(C(=O)N2C[C@@H](O[C@H](C)c3cc(C(F)(F)F)cc(C(F)(F)F)c3)[C@H](c3ccc(F)cc3)C2)CC1
- inhibition in vivo at 3 mg/kg (Gerbillinae [11]): 50%
